From ChEMBL document CHEMBL1122387, “Synthesis and biological evaluation of sparsomycin analogues” (1983)

Legend:
[1] = tested on: P388; experiment: Percent inhibition of [123I]UdR incorporation in the DNA synthesis assay in P388 cell lines at a concentration of 10 E-3 M; type: functional; settings: Mus musculus, in the assay text read “[125I]UdR” for “[123I]UdR”
Summary of the method: (§1)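 DNA synthesis over 2 h at 37 °C, 5% CO2, on a rocker. Wells hold 6×10^5 cells (3×10^6 cells/mL): femoral marrow from male CD-1 mice, or P388 ascites cells kept by ip passage in DBA/2 mice. Medium is αMEM. Label is 0.1 μCi 125IUdR in 2×10^-5 M FUdR. Cells are harvested and gamma-counted. % inhibition versus control cpm, six replicate wells; ara-C serves as control.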

[2] = Percent inhibition of [123I]UdR incorporation in the DNA synthesis assay in bone marrow cells at a concentration of 10 e-3 M; type: functional; settings: Mus musculus, Bone element; in the assay text read “[125I]UdR” for “[123I]UdR”; summary of the method: as §1
[3] = tested on: P388; experiment: Percent inhibition of [75Se]- selenomethionine incorporation in the protein synthesis assay in P388 cell lines at a concentration of 10 E-3 M; type: functional; settings: Mus musculus
Summary of the method: (§2)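 Protein synthesis in 6×10^5 cells per well (3×10^6 cells/mL), from CD-1 mouse femoral marrow or ip-passaged DBA/2 P388 cells. Medium is Spinner's (10% heat-inactivated FCS for P388). 0.2 μCi L-[75Se]selenomethionine is added with compound, 2 h at 37 °C, 5% CO2, rocked. Cells are harvested and gamma-counted. % inhibition versus control cpm (ethanol controls where used), six replicate wells; puromycin or sparsomycin serves as control.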

[4] = Percent inhibition of [75Se]- selenomethionine incorporation in the protein synthesis assay in bone marrow cell lines at a concentration of 10 E-3; type: functional, Mus musculus; summary of the method: as §2
[5] = tested on: P815; experiment: Percent inhibition of [75Se]- selenomethionine incorporation in the protein synthesis assay in P815 cell lines at a concentration of 10 E-3 M; type: functional; settings: Mus musculus
Summary of the method: (§3)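 P815 mastocytoma cells are cultured in complete DMEM and plated at 6×10^5 cells per well in CDMEM. 0.2 μCi L-[75Se]selenomethionine is added with compound, 2 h at 37 °C, 5% CO2, on a rocker. Cells are harvested and gamma-counted. % inhibition is taken versus control cpm (ethanol controls where used), four replicate wells.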

[6] = tested on: P388; experiment: Percent inhibition of [75Se]- selenomethionine incorporation in the protein synthesis assay in P388 cell lines at a concentration of 10 E-4 M; type: functional; settings: Mus musculus; summary of the method: as §2
[7] = tested on: Osteoclast-like; experiment: Percent inhibition of [75Se]- selenomethionine incorporation in the protein synthesis assay in bone marrow cell lines at a concentration of 10 E-4; type: functional, Mus musculus; summary of the method: as §2
[8] = tested on: P815; experiment: Percent inhibition of [75Se]- selenomethionine incorporation in the protein synthesis assay in P815 cell lines at a concentration of 10 E-4 M; type: functional; settings: Mus musculus; summary of the method: as §3

Row | SMILES | inhibition at 1000 µM [1] [%] | inhibition at 1000 µM [2] [%] | inhibition at 1000 µM [3] [%] | Inhibition [4] [%] | inhibition at 1000 µM [5] [%] | inhibition at 100 µM [6] [%] | Inhibition [7] [%] | inhibition at 100 µM [8] [%]
1 | COc1ccc(CCNC(=O)/C=C/c2c(C)nc(O)nc2O)cc1 | 2 | 0 | 0 | 44 | 0 | – | – | –
2 | COc1ccc(CC(CO)NC(=O)/C=C/c2c(C)nc(O)nc2O)cc1 (stereo unspecified) | – | – | – | – | – | 0 | 0 | 0
3 | Cc1nc(O)nc(O)c1/C=C/C(=O)NC(CO)Cc1ccccc1 (stereo unspecified) | 5 | 0 | 6 | 34 | 52 | – | – | –
4 | CSC[S@@+]([O-])CC(CO)NC(=O)/C=C/c1c(C)[nH]c(=O)[nH]c1=O (stereo partly specified) [SPARSOMYCIN] | – | – | 48 | 29 | – | – | – | –
5 | COc1ccc(CNC(=O)CCNC(=O)/C=C/c2c(C)nc(O)nc2O)cc1 | – | – | 1 | 11 | 0 | – | – | –
6 | Cc1nc(O)nc(O)c1/C=C/C(=O)NC(CO)Cc1ccc(Br)cc1 (stereo unspecified) | 34 | 15 | 44 | 64 | 94 | – | – | –
7 | Cc1nc(O)nc(O)c1/C=C/C(=O)NCCc1ccc(Br)cc1 | 17 | 0 | 27 | 42 | 89 | – | – | –
8 | Cc1ccc(CC(CO)NC(=O)/C=C/c2c(C)nc(O)nc2O)cc1 (stereo unspecified) | 0 | 0 | 4 | 40 | 65 | – | – | –
9 | Cc1nc(O)nc(O)c1/C=C/C(=O)NCCc1ccccc1 | 9 | 0 | 1 | 34 | 2 | – | – | –
10 | Cc1ccc(CCNC(=O)/C=C/c2c(C)nc(O)nc2O)cc1 | 0 | 0 | 0 | 35 | 11 | – | – | –
11 | Nc1ccn([C@@H]2O[C@H](CO)[C@@H](O)[C@@H]2O)c(=O)n1 [CYTARABINE] | 99 | 99 | – | – | – | – | – | –
12 | Cc1nc(O)nc(O)c1/C=C/C(=O)NCCC(=O)NCc1ccc(Br)cc1 | – | – | 23 | 29 | 69 | – | – | –
13 | COc1ccc(C[C@H](N)C(=O)N[C@H]2[C@@H](O)[C@H](n3cnc4c(N(C)C)ncnc43)O[C@@H]2CO)cc1 [PUROMYCIN] | – | – | 64 | 61 | 98 | – | – | –
